A selection: hits, their analogues and other compounds. The true share with any hit is near 3%.
PfG6PD inh – PfG6PD enzyme inhibitors, primary screen, biochemical, fluorescence intensity, uHTS | PfGluPho enzyme, NADPH resazurin-diaphorase fluorescence | inhibition, % at 20 µM | hit rate 0.78% among 350,000 | AID 504690, 2011;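 active means inhibition reaching at least a set limit at 20 µM in the primary screen, cut at about 59% in these data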;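 further: 0% = DMSO wells with substrate and 100% = DMSO wells lacking glucose-6-phosphate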
MC4R antag cAMP – MC4R antagonists of cAMP signaling, primary screen, cell-based, TR-FRET, antagonist arm of biased-ligand search | inhibition, % at 6.5 µM | hit rate 0.48% among 360,000 | MC4R-expressing cells, MTII-stimulated cAMP, LANCE TR-FRET | AID 540295, 2011;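 active means inhibition above its plate's cutoff, the mean of tested wells on that plate plus 3 SD, cut at about 29% in these data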;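 further: 0% = Melanotan II alone and 100% = Melanotan II plus saturating MCL0020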
Target sequence (P32245 whole entry, looked up): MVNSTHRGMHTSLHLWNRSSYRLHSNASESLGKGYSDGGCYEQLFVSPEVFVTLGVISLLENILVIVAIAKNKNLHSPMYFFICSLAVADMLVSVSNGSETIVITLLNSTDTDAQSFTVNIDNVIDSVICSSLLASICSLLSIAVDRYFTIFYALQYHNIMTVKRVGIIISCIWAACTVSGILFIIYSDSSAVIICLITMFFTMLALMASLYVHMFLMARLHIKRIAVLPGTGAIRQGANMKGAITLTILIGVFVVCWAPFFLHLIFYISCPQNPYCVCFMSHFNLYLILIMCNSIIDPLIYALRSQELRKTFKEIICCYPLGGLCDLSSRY
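System: U2OS cells stably expressing human melanocortin 4 receptor (MC4R). Reagent: Melanotan II challenge after compound preincubation. Doses: 6.5 µM. Times: 30-min compound, 1-h challenge, 1-h detection, room temperature. Measured by: TR-FRET with Eu-cAMP and labeled anti-cAMP, 671 nm. Replicates: singlicate.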
ABHD5 PLIN5 PPI – ABHD5-PLIN5 interaction inhibitors, primary screen, cell lysate, split luciferase complementation, luminescence | Perilipin-5 (Homo sapiens) + 1-acylglycerol-3-phosphate O-acyltransferase ABHD5 (Homo … | Split G. princeps luciferase complementation, 4 h | inhibition, % at 4 µM | hit rate 0.78% among 360,000 | AID 602281, 2012;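 active means inhibition above the mean inhibition across every tested compound plus 3 SD, cut at about 22% in these data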;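 further: 0% = DMSO only wells and the 100% control is not disclosed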
B2AR ag – beta2AR agonists driving receptor internalization, primary screen, cell-based, FAP fluorogen, flow cytometry; Beta-2 adrenergic receptor (Homo sapiens), P07550; Am2.2-beta2AR cells; response, % (concentration not given with the values); hit rate 0.43% among 340,000; AID 504454, 2011;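 active means response above a set limit, near 3 SD of response in nonfluorescent compounds, cut at about 42% in these data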
MC4R barr agon – MC4R agonists recruiting beta-arrestin, primary screen, cell-based, luminescence, agonist arm of biased-ligand search; U2OS MC4R beta-arrestin complementation; percent of melanotan II response, DMSO zero; activation, % at 8.9 µM; hit rate 0.98% among 360,000;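 active means activation above a per-plate cutoff, the mean activation of sample wells on that plate plus 3 SD, cut at about 8% in these data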
U2OS cAMP counter – nonselective cAMP signaling inhibitors, parental cells, counter-screen for MC4R biased antagonist project, cell-based, TR-FRET, U2OS, forskolin, triplicate; inhibition, % at 6.5 µM; LANCE TR-FRET; AID 602193, 2012; shares compounds with MC4R antag cAMP; hit rate 26% among 1,600;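 active means mean inhibition over triplicates above the low-control well mean plus 3 SD, set per campaign, cut at about 13% in these data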;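 further: signal is single emission at 671 nm which falls as cellular cAMP rises; 0% = forskolin-stimulated wells and 100% = buffer without forskolin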
MC4R antag conf – MC4R cAMP antagonists, retest, confirmation, cell-based, TR-FRET; shares compounds with MC4R antag cAMP; MC4R-expressing cells, MTII-stimulated cAMP; inhibition, % at 6.5 µM; hit rate 27% among 1,600; AID 602195, 2012; in the data active means inhibition above about 29%;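 further: 0% = agonist stimulated wells alone and 100% = agonist stimulated wells plus saturating reference antagonist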
An asterisk follows results filed as active; x = no result shown.

SMILES	PfG6PD inh	MC4R antag cAMP	ABHD5 PLIN5 PPI	B2AR ag	MC4R barr agon	U2OS cAMP counter	MC4R antag conf
COc1ccc(Cl)cc1NC(=S)Nc1ccccc1C	3.2	28.6*	5.3	-3.8	0.1	-1.8	-2.5
O=C(/C=C/c1ccc(Cl)c([N+](=O)[O-])c1)Nc1cccc(NC(=O)c2ccco2)c1	10.2	45.0*	5.3	7.6	-0.6	52.7*	57.4*
CNCc1ccccc1Sc1cccc(O)c1	8.7	-9.2	8.7	-10.4	-0.5	x	x
CN(C)S(=O)(=O)c1cc(NC(=O)CN2CCOCC2)ccc1Cl	-4.5	4.1	-3.2	0.1	-1.6	x	x
CC(NC(=O)COC(=O)C1(C)CC1(Cl)Cl)c1ccccc1 (configuration not stated)	-9.9	8.7	-5.7	20.6	0.0	x	x
Clc1ncnc2c1oc1ccccc12	-10.9	39.0*	-1.3	0.0	-2.0	-1.4	6.2
CN1C(=O)C2(NC(=O)c3ccccc3N2C)c2ccccc21 (configuration not stated)	9.9	5.2	-1.6	-2.6	0.4	x	x
O=C(COc1ccc(Cl)cc1)Nc1nnc(C2=COCCO2)o1	-7.7	0.1	0.3	-0.3	-1.0	x	x
C[C@@H]1CN([C@@H](C)CO)C(=O)c2cc(C#CCN(C)C)cnc2O[C@H]1CN(C)Cc1ccc2c(c1)OCO2	21.1	7.2	5.5	x	0.5	x	x
Cc1cc(NC(=O)c2ccc(C)c([N+](=O)[O-])c2)no1	-16.4	18.9	-3.3	-5.8	0.5	x	x
O=C(Nc1ccccc1Cl)c1cc(C2CCCCN2C(=O)c2ccccc2)on1 (configuration not stated)	x	34.9*	-7.0	x	1.7	-14.3	-32.9
Cc1ccc(F)c(NC(=O)c2cncn2-c2ccccc2)c1	-12.4	30.1*	-0.2	1.0	-1.4	-0.2	-8.9
O=C(CC1C(=O)NCCN1Cc1ccc(-c2ccccc2)cc1)NCCOc1cccnc1 (configuration not stated)	3.8	-3.8	-0.7	-0.3	-1.4	x	x
CCc1ccc(N2CC(C(=O)Nc3ccc4c(c3)OCO4)CC2=O)cc1 (configuration not stated)	-2.3	2.6	-4.8	4.4	-0.1	x	x
CCCCC(=O)OCC(=O)c1cc(C)n(-c2c(C)n(C)n(-c3ccccc3)c2=O)c1C	-23.1	30.7*	-3.4	-0.6	0.3	0.1	0.3
CC(C)c1ccc(OCC(=O)NC(=S)Nc2ccc3c4c(cccc24)CC3)cc1	-9.5	38.1*	4.8	0.9	-0.5	19.9*	37.1*
COc1cccc(C(=O)c2c[nH]c(C(=O)NCc3cccnc3)c2)c1	-4.5	30.3*	-2.1	4.3	-1.2	3.3	12.4
Cc1c(N=C2SCC(=O)N2/N=C\c2ccc(Br)cc2)c(=O)n(-c2ccccc2)n1C	-0.4	31.1*	-1.0	-2.5	-0.3	-3.7	-22.2
O=C(CNS(=O)(=O)c1ccccc1)NNC(=O)C(Cl)Cl	-1.4	28.6*	-0.7	8.0	-2.0	-4.8	-12.8
O=C(/C=C/c1ccc(Cl)cc1)Nc1ccc(N2CCOCC2)cc1	-8.9	4.2	-3.4	0.9	2.2	x	x
CC1(C(=O)NCc2ccccc2)CSCC(=O)N1Cc1ccco1 (configuration not stated)	x	x	11.8	x	x	x	x
O=C(O)c1ccc2c(c1)OCCO2	-7.0	0.9	3.0	-1.4	-0.5	x	x
O=C(C(=O)N1CCCN(Cc2ccc(F)cc2)CC1)c1ccccc1	x	x	-5.8	x	x	x	x
O=C(CS(=O)(=O)c1ccccc1)Nc1nnc(C(F)(F)F)s1	5.7	32.1*	-8.3	-1.7	-1.9	-1.4	-8.6

Bioassay records from PubChem.
